Test results: ChEMBL document CHEMBL1137787 (J Med Chem, 2009)
One block for each compound: values may come before it. The source made the active and inactive calls. The rule behind the calls is not given here.

Legend:
[1] = biological target: T1, Metabotropic glutamate receptor 5 (Rattus norvegicus, UniProt P31424); assay: (§1) Positive allosteric modulator activity at rat mGlu5 receptor expressed in HEK293 cells assessed as potentiation of glutamate-induced response relative to glutamate; format: cell-based
T1 sequence (P31424 whole entry): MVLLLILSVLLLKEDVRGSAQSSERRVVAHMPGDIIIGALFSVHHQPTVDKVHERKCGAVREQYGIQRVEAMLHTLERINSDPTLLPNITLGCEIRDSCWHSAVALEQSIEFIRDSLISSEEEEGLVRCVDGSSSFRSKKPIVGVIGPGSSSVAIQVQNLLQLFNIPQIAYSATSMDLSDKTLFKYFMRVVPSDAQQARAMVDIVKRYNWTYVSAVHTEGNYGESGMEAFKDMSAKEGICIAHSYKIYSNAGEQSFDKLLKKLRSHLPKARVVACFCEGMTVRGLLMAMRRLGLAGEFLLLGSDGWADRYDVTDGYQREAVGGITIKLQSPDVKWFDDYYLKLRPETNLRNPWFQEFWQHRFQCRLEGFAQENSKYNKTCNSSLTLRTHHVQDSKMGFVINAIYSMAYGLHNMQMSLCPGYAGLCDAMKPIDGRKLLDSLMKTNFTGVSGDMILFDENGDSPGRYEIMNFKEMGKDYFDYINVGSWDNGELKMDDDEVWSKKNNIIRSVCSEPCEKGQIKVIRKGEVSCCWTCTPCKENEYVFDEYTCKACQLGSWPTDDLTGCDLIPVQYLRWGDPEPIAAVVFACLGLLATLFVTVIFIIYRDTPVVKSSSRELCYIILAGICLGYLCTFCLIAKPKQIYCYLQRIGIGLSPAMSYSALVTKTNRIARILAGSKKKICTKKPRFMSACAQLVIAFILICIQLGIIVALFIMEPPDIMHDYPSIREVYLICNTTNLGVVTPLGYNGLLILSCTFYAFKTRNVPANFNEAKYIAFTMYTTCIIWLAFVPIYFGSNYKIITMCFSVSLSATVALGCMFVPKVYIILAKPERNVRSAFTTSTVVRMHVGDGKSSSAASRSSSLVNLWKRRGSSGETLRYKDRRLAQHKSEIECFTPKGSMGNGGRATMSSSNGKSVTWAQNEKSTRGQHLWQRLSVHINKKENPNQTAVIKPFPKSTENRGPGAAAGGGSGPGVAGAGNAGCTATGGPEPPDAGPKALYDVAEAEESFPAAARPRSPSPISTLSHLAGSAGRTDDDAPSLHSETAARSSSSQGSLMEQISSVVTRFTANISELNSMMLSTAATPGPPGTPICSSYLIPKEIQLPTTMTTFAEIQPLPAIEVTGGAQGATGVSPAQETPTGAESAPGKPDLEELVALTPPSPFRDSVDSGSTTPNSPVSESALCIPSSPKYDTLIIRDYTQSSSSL

[2] = biological target: Metabotropic glutamate receptor 5 (Rattus norvegicus) (UniProt P31424); assay: Positive allosteric modulator activity at rat mGlu5 receptor expressed in HEK293 cells assessed as fold shift in glutamate induced response at 10 uM; format: cell-based
Chain of Metabotropic glutamate receptor 5 (Rattus norvegicus) (P31424 21-1203 limits assumed): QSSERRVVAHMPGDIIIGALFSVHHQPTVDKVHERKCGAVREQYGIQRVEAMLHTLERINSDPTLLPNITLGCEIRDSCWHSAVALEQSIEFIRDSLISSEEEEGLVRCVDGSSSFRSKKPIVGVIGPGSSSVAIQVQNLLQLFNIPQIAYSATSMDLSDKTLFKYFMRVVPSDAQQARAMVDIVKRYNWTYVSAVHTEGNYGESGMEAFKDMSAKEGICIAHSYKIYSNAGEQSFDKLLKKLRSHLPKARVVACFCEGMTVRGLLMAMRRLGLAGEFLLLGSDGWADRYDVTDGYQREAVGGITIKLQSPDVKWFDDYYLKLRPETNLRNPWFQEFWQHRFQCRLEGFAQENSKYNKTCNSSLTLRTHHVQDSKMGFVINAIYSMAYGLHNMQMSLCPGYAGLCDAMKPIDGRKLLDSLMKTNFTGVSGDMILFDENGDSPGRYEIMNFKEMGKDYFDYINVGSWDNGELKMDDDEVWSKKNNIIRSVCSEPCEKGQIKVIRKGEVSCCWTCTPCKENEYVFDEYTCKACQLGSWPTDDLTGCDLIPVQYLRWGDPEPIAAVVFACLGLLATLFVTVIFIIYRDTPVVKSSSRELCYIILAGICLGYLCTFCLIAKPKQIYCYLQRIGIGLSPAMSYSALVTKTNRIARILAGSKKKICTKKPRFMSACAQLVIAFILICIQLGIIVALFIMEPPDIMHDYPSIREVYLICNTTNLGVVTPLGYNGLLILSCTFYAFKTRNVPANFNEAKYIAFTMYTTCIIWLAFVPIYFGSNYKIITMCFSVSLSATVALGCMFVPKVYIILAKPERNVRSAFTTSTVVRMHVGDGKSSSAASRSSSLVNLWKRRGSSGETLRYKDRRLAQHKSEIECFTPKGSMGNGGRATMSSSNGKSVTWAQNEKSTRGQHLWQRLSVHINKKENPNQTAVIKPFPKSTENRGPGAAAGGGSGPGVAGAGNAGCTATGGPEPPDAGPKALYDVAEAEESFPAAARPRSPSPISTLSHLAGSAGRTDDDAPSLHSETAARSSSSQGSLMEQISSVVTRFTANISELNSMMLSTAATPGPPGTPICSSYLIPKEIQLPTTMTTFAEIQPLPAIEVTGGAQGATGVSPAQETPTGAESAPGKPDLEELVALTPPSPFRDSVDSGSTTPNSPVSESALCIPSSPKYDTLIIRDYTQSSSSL

[3] = biological target: T1, Metabotropic glutamate receptor 5; assay: Antagonist activity at rat mGlu5 receptor expressed in HEK293 cells assessed as inhibition of glutamate-induced response; format: functional, cell-based
[4] = biological target: Metabotropic glutamate receptor 7 (Homo sapiens, UniProt Q14831); assay: Antagonist activity at mGlu7 receptor; format: functional
Chain of Metabotropic glutamate receptor 7 (Q14831 whole entry): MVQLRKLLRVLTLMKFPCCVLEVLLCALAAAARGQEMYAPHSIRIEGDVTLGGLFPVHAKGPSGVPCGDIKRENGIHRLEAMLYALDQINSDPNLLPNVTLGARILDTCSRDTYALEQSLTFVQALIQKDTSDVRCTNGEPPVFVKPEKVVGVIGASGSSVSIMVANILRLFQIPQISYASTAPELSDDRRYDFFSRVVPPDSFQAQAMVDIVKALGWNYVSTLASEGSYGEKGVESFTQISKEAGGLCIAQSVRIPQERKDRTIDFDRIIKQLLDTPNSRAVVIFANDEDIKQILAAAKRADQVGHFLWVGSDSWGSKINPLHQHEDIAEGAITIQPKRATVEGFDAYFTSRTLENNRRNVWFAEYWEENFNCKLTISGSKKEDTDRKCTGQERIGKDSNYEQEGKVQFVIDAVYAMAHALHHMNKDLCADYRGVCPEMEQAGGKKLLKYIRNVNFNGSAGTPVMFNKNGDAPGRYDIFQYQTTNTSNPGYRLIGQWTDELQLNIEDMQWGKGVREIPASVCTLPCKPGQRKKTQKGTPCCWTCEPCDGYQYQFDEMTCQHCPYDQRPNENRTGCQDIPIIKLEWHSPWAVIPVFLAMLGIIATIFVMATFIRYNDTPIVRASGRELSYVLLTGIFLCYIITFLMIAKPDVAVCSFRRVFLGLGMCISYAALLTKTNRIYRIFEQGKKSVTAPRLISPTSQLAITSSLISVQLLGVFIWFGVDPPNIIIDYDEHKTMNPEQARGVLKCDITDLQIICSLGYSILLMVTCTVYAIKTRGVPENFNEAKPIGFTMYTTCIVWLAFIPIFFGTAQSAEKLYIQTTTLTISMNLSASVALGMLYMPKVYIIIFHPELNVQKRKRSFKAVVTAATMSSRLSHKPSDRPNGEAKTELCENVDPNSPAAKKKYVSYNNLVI

[5] = test system: Rattus norvegicus; assay: Antipsychotic activity in Sprague-Dawley rat assessed as reversal of amphetamine-induced hyperlocomotion administered ip 30 mins before amphetamine-challenge; format: functional, organism-based
In short: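 Rats were given the test compound i.p. at 3, 10 or 30 mg/kg in 10% Tween 80 vehicle. Thirty minutes later they received amphetamine, 1 mg/kg s.c. Locomotor activity was then measured. Test compound or vehicle alone was also assessed without amphetamine.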

[6] = biological target: Metabotropic glutamate receptor 8 (Homo sapiens, UniProt O00222); assay: Antagonist activity at mGlu8 receptor; format: functional
[7] = biological target: Metabotropic glutamate receptor 3 (Homo sapiens, UniProt Q14832); assay: Antagonist activity at mGlu3 receptor; format: functional
[8] = biological target: Metabotropic glutamate receptor 1 (Homo sapiens, UniProt Q13255); assay: Antagonist activity at mGlu1 receptor; format: functional
Chain of Metabotropic glutamate receptor 1 (Q13255 whole entry): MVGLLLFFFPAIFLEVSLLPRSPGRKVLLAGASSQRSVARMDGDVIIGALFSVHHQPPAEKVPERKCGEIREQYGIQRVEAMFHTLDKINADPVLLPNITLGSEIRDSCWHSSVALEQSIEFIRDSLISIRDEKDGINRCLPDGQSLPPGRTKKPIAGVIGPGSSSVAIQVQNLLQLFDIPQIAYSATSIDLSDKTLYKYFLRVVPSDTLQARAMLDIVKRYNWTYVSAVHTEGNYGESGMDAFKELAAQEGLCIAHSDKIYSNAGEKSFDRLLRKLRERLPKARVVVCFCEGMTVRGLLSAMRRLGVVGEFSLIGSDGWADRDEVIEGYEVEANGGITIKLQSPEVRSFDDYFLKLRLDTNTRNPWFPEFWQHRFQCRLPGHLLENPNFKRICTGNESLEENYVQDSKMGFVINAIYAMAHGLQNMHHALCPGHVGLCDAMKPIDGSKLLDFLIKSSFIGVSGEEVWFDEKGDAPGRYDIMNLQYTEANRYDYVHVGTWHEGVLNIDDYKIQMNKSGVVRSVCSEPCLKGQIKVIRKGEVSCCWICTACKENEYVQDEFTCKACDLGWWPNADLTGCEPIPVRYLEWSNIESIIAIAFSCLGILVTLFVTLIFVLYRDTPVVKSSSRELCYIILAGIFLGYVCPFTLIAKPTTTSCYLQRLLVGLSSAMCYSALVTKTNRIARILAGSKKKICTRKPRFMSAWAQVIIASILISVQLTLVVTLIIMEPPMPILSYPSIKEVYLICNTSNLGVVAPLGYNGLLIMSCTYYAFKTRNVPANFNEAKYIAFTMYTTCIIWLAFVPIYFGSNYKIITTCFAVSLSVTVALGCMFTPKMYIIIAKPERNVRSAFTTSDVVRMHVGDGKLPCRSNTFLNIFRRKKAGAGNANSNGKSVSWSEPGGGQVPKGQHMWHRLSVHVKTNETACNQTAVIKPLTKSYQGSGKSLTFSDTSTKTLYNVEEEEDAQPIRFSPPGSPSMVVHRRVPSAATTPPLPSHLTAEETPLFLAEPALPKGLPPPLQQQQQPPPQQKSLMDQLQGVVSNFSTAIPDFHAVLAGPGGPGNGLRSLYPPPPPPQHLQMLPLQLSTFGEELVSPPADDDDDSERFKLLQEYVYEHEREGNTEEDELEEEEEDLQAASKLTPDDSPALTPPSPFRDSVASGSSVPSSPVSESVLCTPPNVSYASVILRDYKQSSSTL

[9] = biological target: Metabotropic glutamate receptor 2 (Homo sapiens, UniProt Q14416); assay: Antagonist activity at mGlu2 receptor; format: functional
[10] = biological target: Metabotropic glutamate receptor 5 (Rattus norvegicus) (UniProt P31424); assay: Antagonist activity at rat mGlu5 receptor expressed in HEK293 cells assessed as inhibition of glutamate-induced response at 10 uM; format: functional, cell-based; set-up: scale not given: the % may be the effect or the level left
[11] = biological target: Metabotropic glutamate receptor 5 (Rattus norvegicus) (UniProt P31424); assay: as §1; format: cell-based
[12] = test system: Rattus norvegicus; assay: Anxiolytic activity against Sprague-Dawley rat Geller-Seifter conflict model assessed as increase punished response rate at 30 mg/kg, ip; format: functional; settings: route intraperitoneal
In short: (§2)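 Modified Geller-Seifter conflict schedule with punished and unpunished components. Animals were tested on 1, 3, 10 and 30 mg/kg and on vehicle. Read-out was the number of responses in each component, as mean ± SEM for eighteen animals. Analysis used ANOVA with Newman-Keuls post hoc comparison to vehicle.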

[13] = biological target: Metabotropic glutamate receptor 4 (Homo sapiens, UniProt Q14833); assay: Antagonist activity at mGlu4 receptor; format: functional
[14] = test system: Rattus norvegicus; assay: Anxiolytic activity against ip dosed Sprague-Dawley rat Geller-Seifter conflict model assessed as increase in punished response; format: functional, organism-based; in short: as §2

SMILES: COc1ncc(C#Cc2ccc(C)cc2)cn1
EC50 ([1]; hek293): Not Active

SMILES: CCNc1ncc(C#Cc2ccc(C)cc2)cn1
EC50 ([1]; hek293): Not Active

SMILES: Cc1ncc(C#Cc2ccccc2)cn1
EC50 ([1]; hek293): Not Active

SMILES: Cc1cccc(C#Cc2cncnc2)c1
IC50 ([3]; read-out: IC50): 7.5 nM

SMILES: CCOc1ncc(C#Cc2ccc(C)cc2)cn1
IC50 ([3]; hek293): Not Active

SMILES: CCc1ncc(C#Cc2ccc(C)cc2)cn1
EC50 ([1]; hek293): Not Active

SMILES: CNc1ncc(C#Cc2ccccc2)cn1
EC50 ([1]; read-out: EC50): 14.3 nM | IC50 [4]: > 10000 nM | fold change (FC) [2]: 15 | Activity [5]: Dose-dependent effect | IC50 [6]: > 10000 nM | IC50 [7]: > 10000 nM | IC50 [8]: > 10000 nM | IC50 [9]: > 10000 nM

SMILES: CCNc1ncc(C#Cc2ccccc2)cn1
EC50 ([1]; hek293): Not Active

SMILES: C(#Cc1cncnc1)c1ccccc1
Activity [11]: 29% | IC50 ([3]; read-out: IC50): 486 nM

SMILES: Cc1ccc(C#Cc2cncnc2)cc1
fold change (FC) [2]: 4.2

SMILES: CSc1ncc(C#Cc2ccc(C)cc2)cn1
EC50 ([1]; hek293): Not Active

SMILES: Cc1ccc(C#Cc2ncccn2)cc1
Activity [11]: inactive | IC50 ([3]; read-out: IC50): > 10000 nM

SMILES: CCOc1ncc(C#Cc2ccccc2)cn1
IC50 ([3]; hek293): Not Active

SMILES: CCc1ncc(C#Cc2ccccc2)cn1
EC50 ([1]; hek293): Not Active

SMILES: CSc1ncc(C#Cc2ccccc2)cn1
EC50 ([1]; read-out: EC50): 120 nM | fold change (FC) [2]: 11

SMILES: CNc1ncc(C#Cc2ccc(C)cc2)cn1
EC50 ([1]; read-out: EC50): 704 nM | fold change (FC) [2]: 5.7

SMILES: COc1ncc(C#Cc2ccccc2)cn1
EC50 ([1]; hek293): Not Active

SMILES: C(#Cc1ncccn1)c1ccccc1
Activity [10]: 100% | IC50 ([3]; read-out: IC50): 195 nM

SMILES: Cc1cccc(C#Cc2ncccn2)c1
IC50 [4]: > 10000 nM | Activity [12]: 300% | IC50 [13]: > 10000 nM | Activity [14]: Dose-dependent effect | IC50 [6]: > 10000 nM | IC50 [7]: > 10000 nM | Activity [10]: 100% | IC50 [8]: > 10000 nM | IC50 [9]: > 10000 nM | IC50 ([3]; read-out: IC50): 10.8 nM

The next lines start with the values.

EC50 ([1]; hek293): Not Active
SMILES: COc1ncc(C#Cc2cccc(C)c2)cn1

EC50 ([1]; hek293): Not Active
SMILES: CCNc1ncc(C#Cc2cccc(C)c2)cn1

EC50 ([1]; read-out: EC50): 247 nM | fold change (FC) [2]: 6
SMILES: CC(C)(C)c1ncc(C#Cc2ccccc2)cn1

EC50 ([1]; hek293): Not Active
SMILES: Cc1ccc(C#Cc2cnc(C(C)(C)C)nc2)cc1

EC50 ([1]; hek293): Not Active
SMILES: Cc1cccc(C#Cc2cnc(C(C)(C)C)nc2)c1

EC50 ([1]; hek293): Not Active
SMILES: CCc1ncc(C#Cc2cccc(C)c2)cn1

Activity [10]: 100% | IC50 ([3]; read-out: IC50): 21.1 nM
SMILES: CCOc1ncc(C#Cc2cccc(C)c2)cn1

EC50 ([1]; hek293): Not Active
SMILES: Cc1ccc(C#Cc2cnc(C)nc2)cc1

EC50 ([1]; hek293): Not Active
SMILES: CSc1ncc(C#Cc2cccc(C)c2)cn1

EC50 ([1]; read-out: EC50): 21.1 nM | fold change (FC) [2]: 5.9
SMILES: CNc1ncc(C#Cc2cccc(C)c2)cn1

EC50 ([1]; hek293): Not Active
SMILES: Cc1cccc(C#Cc2cnc(C)nc2)c1
